Reference: ChEMBL document CHEMBL3091288, “Fluorine Scanning by Nonselective Fluorination: Enhancing Raf/MEK Inhibition while Keeping Physicochemical Properties” (ACS Med Chem Lett, 2013)
In brackets after ≈: the same amount, converted by molar mass.

Experiments:
[1] = Half life in rat at 5 mg/kg, iv by LC-MS/MS analysis; type: ADME, organism-based; parameters: dose 5 mg/kg, route intravenous; settings: in vivo
Procedure, shortened: (§1)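 Sodium salt dosed intravenously and orally in mouse (10/20 mg/kg), rat (5.0/10 mg/kg) and monkey (2.5/5.0 mg/kg iv/po), vehicle 5% DMSO/5% Cremophor EL/15% PEG400/15% HPCD/60% water. AUC_inf from oral dosing, t1/2 from iv dosing, clearance and oral bioavailability from paired iv/po data.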

[2] = AUC (infinity) in rat at 10 mg/kg, po by LC-MS/MS analysis; type: ADME, organism-based; parameters: time infinity, dose 10 mg/kg, route oral; settings: plasma; procedure, shortened: as §1
[3] = AUC (infinity) in BALB-nu/nu mouse at 20 mg/kg, po by LC-MS/MS analysis; type: ADME, organism-based; parameters: time infinity, dose 20 mg/kg, route oral; settings: plasma; procedure, shortened: as §1
[4] = Clearance in rat at 5 mg/kg, iv and 10 mg/kg, po by LC-MS/MS analysis; type: ADME, organism-based; settings: in vivo; procedure, shortened: as §1
[5] = Clearance in cynomolgus monkey at 2.5 mg/kg, iv and 5 mg/kg, po by LC-MS/MS analysis; type: ADME, organism-based, Macaca fascicularis; settings: in vivo; procedure, shortened: as §1
[6] = AUC (infinity) in cynomolgus monkey at 5 mg/kg, po by LC-MS/MS analysis; type: ADME, organism-based, Macaca fascicularis; parameters: dose 5 mg/kg, route oral, time infinity; settings: plasma; procedure, shortened: as §1
HCT-116 [7] = assay: Antitumor activity against human HCT116 cells xenografted in BALB-nu/nu mouse administered orally qd for 11 days; type: functional; settings: HCT-116, po, 264 h
Procedure, shortened: (§2)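 HCT116 cells implanted subcutaneously in right flank of BALB-nu/nu mice; tumours allowed to establish before dosing. Sodium salt given orally once daily for 11 days (day 0 to day 10). Tumour size measured twice weekly; mean SD, n = 4.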

[8] = Half life in BALB-nu/nu mouse at 10 mg/kg, iv by LC-MS/MS analysis; type: ADME, organism-based; parameters: dose 10 mg/kg, route intravenous; settings: in vivo; procedure, shortened: as §1
[9] = Half life in cynomolgus monkey at 2.5 mg/kg, iv by LC-MS/MS analysis; settings: in vivo
[10] = Oral bioavailability in BALB-nu/nu mouse at 20 mg/kg by LC-MS/MS analysis; type: ADME, organism-based; settings: in vivo; procedure, shortened: as §1
Mus musculus = assay: Toxicity in BALB nu/nu mouse xenografted with human HCT116 cells assessed as body weight change at 0.3 mg/kg to 30 mg/kg, po qd for 11 days measured twice per week; type: organism-based, HCT-116; settings: in vivo, 264 h
[11] = Oral bioavailability in cynomolgus monkey at 5 mg/kg by LC-MS/MS analysis; type: ADME, organism-based, Macaca fascicularis; settings: in vivo; procedure, shortened: as §1
[12] = Oral bioavailability in rat at 10 mg/kg by LC-MS/MS analysis; type: ADME, organism-based; settings: in vivo; procedure, shortened: as §1
[13] = Clearance in BALB-nu/nu mouse at 10 mg/kg, iv and 20 mg/kg, po by LC-MS/MS analysis; type: ADME, organism-based; settings: in vivo; procedure, shortened: as §1
HCT-116 [14] = assay: Antitumor activity against human HCT116 cells xenografted in BALB-nu/nu mouse assessed as tumor growth inhibition at 30 mg/kg, po qd for 11 days measured twice per week relative to control; type: functional; settings: HCT-116, 264 h, read-out: TGI; procedure, shortened: as §2
[15] = AUC (0 to 24 hrs) in BALB-nu/nu mouse at 100 mg/kg, po by LC-MS/MS analysis; type: ADME, organism-based; parameters: time < 24 hr, dose 100 mg/kg, route oral; settings: plasma
Procedure, shortened: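 Mice received a single oral dose of 100 mg/kg, formulated as a solution in 5% DMSO, 5% Cremophor EL, 15% PEG400, 15% HPCD and 60% water. Plasma exposure was evaluated over 24 h.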

[16] = AUC (0 to 24 hrs) in BALB-nu/nu mouse at 50 mg/kg, po by LC-MS/MS analysis; type: ADME, organism-based; parameters: time < 24 hr, dose 50 mg/kg, route oral; settings: plasma
[17] = molecular target: RAF proto-oncogene serine/threonine-protein kinase (Homo sapiens, UniProt P04049); assay: Inhibition of C-Raf (unknown origin) assessed as phosphorylation of MEK1 after 45 mins by TR-FRET assay
Sequence of RAF proto-oncogene serine/threonine-protein kinase (P04049 whole entry): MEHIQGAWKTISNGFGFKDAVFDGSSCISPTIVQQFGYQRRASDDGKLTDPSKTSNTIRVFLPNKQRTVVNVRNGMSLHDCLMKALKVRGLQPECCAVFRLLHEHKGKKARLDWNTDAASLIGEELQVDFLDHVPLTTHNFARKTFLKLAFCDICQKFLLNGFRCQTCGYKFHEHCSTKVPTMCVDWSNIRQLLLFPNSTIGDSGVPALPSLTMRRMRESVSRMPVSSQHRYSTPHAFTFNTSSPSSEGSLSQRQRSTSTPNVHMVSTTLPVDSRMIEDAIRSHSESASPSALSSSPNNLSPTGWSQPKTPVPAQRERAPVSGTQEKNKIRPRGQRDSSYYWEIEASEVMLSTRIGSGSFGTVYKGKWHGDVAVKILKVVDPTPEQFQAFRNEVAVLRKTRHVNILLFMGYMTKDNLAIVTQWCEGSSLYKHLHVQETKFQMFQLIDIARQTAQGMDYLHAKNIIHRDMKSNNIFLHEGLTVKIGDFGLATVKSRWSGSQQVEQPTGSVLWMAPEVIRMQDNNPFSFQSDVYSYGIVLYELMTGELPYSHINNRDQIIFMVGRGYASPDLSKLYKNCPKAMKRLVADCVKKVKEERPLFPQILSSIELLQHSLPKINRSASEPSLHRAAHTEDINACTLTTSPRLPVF

[18] = Permeability of the compound at pH 6.5 by PAMPA; type: ADME; settings: read-out: permeability
HCT-116 [19] = assay: Antiproliferative activity against human HCT116 cells assessed as cell viability after 96 hrs by cell counting kit-8 assay; type: functional, cell-based; settings: HCT-116, 96 h
[20] = Solubility of the compound in fasted state simulated intestinal fluid measured after overnight incubation by UV-HPLC analysis; type: ADME
Liver microsome = assay: Clearance in human liver microsomes at 5 uM by LC-MS/MS analysis; type: ADME
[21] = molecular target: Dual specificity mitogen-activated protein kinase kinase 1 (Homo sapiens, UniProt Q02750); assay: Inhibition of MEK1 (unknown origin) assessed as phosphorylation of Erk2 preincubated for 30 mins followed by FAM-Erktide addition measured after 60 mins by IMAP fluorescence polarization assay
Sequence of Dual specificity mitogen-activated protein kinase kinase 1 (Q02750 whole entry): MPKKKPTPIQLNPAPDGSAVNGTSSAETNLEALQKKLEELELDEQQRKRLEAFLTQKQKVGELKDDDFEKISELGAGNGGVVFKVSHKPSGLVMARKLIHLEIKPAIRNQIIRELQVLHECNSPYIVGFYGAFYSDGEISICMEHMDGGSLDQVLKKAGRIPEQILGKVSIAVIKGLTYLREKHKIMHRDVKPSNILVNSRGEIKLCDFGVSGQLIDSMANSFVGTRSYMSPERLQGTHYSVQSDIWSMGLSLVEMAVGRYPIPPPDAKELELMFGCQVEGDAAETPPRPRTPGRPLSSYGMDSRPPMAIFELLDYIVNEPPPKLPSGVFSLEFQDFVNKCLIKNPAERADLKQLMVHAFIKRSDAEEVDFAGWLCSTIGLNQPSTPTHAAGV

[22] = Oral bioavailability in mouse; type: ADME, organism-based; settings: in vivo
Procedure, shortened: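 Mice received the sodium salt at 10 mg/kg iv and 20 mg/kg po, in a vehicle of 5% DMSO/5% Cremophor EL/15% PEG400/15% HPCD/60% water. Bioavailability was derived from the iv and po exposure.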

hERG (KCNH2) = hERG (KCNH2) (Homo sapiens, UniProt Q12809); assay: Inhibition of human ERG expressed in CHO cells at 10 uM by patch clamp assay relative to control; type: cell-based; settings: CHO cells expressing human ERG
Sequence of hERG (KCNH2) (Q12809 whole entry): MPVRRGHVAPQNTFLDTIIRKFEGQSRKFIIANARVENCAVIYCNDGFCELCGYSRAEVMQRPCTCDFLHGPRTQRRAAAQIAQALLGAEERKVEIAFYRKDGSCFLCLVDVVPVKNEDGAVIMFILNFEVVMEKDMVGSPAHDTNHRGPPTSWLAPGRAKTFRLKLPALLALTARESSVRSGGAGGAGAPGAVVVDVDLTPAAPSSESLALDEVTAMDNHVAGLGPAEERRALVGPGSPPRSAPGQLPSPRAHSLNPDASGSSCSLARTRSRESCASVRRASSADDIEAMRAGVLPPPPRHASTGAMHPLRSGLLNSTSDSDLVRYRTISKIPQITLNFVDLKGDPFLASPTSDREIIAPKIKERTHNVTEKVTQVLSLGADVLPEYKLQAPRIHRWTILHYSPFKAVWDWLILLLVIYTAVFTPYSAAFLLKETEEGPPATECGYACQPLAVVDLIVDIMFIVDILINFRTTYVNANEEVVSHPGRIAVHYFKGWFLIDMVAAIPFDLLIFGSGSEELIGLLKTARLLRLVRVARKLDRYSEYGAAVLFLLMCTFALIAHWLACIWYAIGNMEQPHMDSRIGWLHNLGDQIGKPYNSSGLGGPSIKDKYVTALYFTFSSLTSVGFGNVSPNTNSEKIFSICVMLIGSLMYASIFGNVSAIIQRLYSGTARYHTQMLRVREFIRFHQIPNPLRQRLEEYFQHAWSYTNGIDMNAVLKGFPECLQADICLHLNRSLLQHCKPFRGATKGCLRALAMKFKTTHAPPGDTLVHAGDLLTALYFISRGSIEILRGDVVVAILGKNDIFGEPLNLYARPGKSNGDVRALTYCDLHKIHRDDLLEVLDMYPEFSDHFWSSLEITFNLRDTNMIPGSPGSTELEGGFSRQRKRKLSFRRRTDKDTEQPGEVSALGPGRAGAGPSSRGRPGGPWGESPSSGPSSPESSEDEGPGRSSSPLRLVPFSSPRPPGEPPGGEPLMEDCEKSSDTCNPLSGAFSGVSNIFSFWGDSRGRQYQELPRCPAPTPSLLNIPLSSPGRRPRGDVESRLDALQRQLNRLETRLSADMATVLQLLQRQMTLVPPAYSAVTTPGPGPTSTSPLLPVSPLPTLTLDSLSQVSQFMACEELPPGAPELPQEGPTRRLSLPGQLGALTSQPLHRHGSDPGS

SMILES | AUC(0-t) at 24 h [15] | IC50 [17] | Papp [18] | IC50 (HCT-116 [19]) | solubility [20] | CLH (Liver microsome) | IC50 [21] | also measured
CNS(=O)(=O)[N-]c1cccc(Cc2c(C)c3ccc(Oc4ncccn4)cc3oc2=O)c1F.[Na+] | – | – | – | – | – | – | – | half-life [1]: 1.3 h; AUC(0-inf) [2]: 43 µM·h; AUC(0-inf) [3]: 75 µM·h; clearance [4]: 6.6 mL/min/kg; clearance [5]: 0.9 mL/min/kg; AUC(0-inf) [6]: 108 µM·h; ED50 (HCT-116 [7]): 1.4 mg/kg; half-life [8]: 4.8 h; half-life [9]: 2.9 h; bioavailability [10]: 75%; Activity (Mus musculus): Non-toxic; bioavailability [11]: 59%; bioavailability [12]: 84%; clearance [13]: 6.8 mL/min/kg; inhibition in vivo at 30 mg/kg (HCT-116 [14]): 119%
CNS(=O)(=O)[N-]c1cccc(Cc2c(C)c3ccc(Oc4nccs4)cc3oc2=O)c1F.[Na+] | 366 µM·h | – | – | – | – | – | – | –
CNS(=O)(=O)[N-]c1cccc(Cc2c(C)c3ccc(Oc4nccs4)cc3oc2=O)c1.[Na+] | 190 µM·h | – | – | – | – | – | – | –
CNS(=O)(=O)[N-]c1cccc(Cc2c(C)c3ccc(OC(=O)N(C)C)cc3oc2=O)c1F.[Na+] | 70 µM·h | – | – | – | – | – | – | –
CNS(=O)(=O)[N-]c1cccc(Cc2c(C)c3ccc(OC(=O)N(C)C)cc3oc2=O)c1.[Na+] | 78 µM·h | – | – | – | – | – | – | –
Cc1c(Cc2cccc([N-]S(N)(=O)=O)c2)c(=O)oc2cc(OC(=O)N(C)C)ccc12.[Na+] | 104 µM·h | – | – | – | – | – | – | –
Cc1c(Cc2cccc([N-]S(N)(=O)=O)c2F)c(=O)oc2cc(OC(=O)N(C)C)ccc12.[Na+] | – | – | – | – | – | – | – | AUC(0-t) at 24 h [16]: 40 µM·h
CNS(=O)(=O)Nc1cccc(Cc2c(C)c3ccc(Oc4nccs4)cc3oc2=O)c1F | – | 63 nM | 3 ×10⁻⁶ cm/s | 11 nM | 15 µg/mL (≈ 31.5 µM) | 9 µL/min/mg | 26 nM | –
CNS(=O)(=O)Nc1cccc(Cc2c(C)c3ccc(Oc4ncccn4)cc3oc2=O)c1C | – | 3600 nM | – | 330 nM | < 4 µg/mL | – | 4200 nM | –
CNS(=O)(=O)Nc1cccc(Cc2c(C)c3cc(I)c(OC(=O)N(C)C)cc3oc2=O)c1 | 16 µM·h | 25 nM | – | 8 nM | 8 µg/mL (≈ 14 µM) | 33 µL/min/mg | 5 nM | –
CNS(=O)(=O)Nc1cccc(Cc2c(C)c3cc(C)c(OC(=O)N(C)C)cc3oc2=O)c1 | 18 µM·h | 78 nM | – | 22 nM | 11 µg/mL (≈ 23.9 µM) | 17 µL/min/mg | 29 nM | –
C#Cc1cc2c(C)c(Cc3cccc(NS(=O)(=O)NC)c3)c(=O)oc2cc1OC(=O)N(C)C | – | 70 nM | – | 140 nM | 21 µg/mL (≈ 44.7 µM) | – | 100 nM | –
CNS(=O)(=O)Nc1cccc(Cc2c(C)c3cc(C#N)c(OC(=O)N(C)C)cc3oc2=O)c1 | 39 µM·h | 55 nM | – | 24 nM | 40 µg/mL (≈ 85 µM) | 15 µL/min/mg | 85 nM | –
Cc1c(Cc2cccc(NS(N)(=O)=O)c2)c(=O)oc2cc(OC(=O)N(C)C)ccc12 | – | 530 nM | 6 ×10⁻⁶ cm/s | 95 nM | 32 µg/mL (≈ 74.2 µM) | 6 µL/min/mg | 230 nM | bioavailability [22]: 62%
Cc1c(Cc2cc(NS(N)(=O)=O)ccc2F)c(=O)oc2cc(OC(=O)N(C)C)ccc12 | 176 µM·h | 830 nM | 5 ×10⁻⁶ cm/s | 950 nM | 9 µg/mL (≈ 20 µM) | 6 µL/min/mg | 940 nM | –
Cc1c(Cc2ccc(F)c(NS(N)(=O)=O)c2)c(=O)oc2cc(OC(=O)N(C)C)ccc12 | – | 1100 nM | 6 ×10⁻⁶ cm/s | 610 nM | 37 µg/mL (≈ 82.3 µM) | 6 µL/min/mg | 44 nM | –
Cc1c(Cc2cccc(NS(N)(=O)=O)c2F)c(=O)oc2cc(OC(=O)N(C)C)ccc12 | – | 13 nM | 6 ×10⁻⁶ cm/s | 18 nM | 273 µg/mL (≈ 607 µM) | 6 µL/min/mg | 53 nM | –
Cc1c(Cc2cccc(NS(N)(=O)=O)c2)c(=O)oc2cc(OC(=O)N(C)C)c(F)cc12 | – | 180 nM | 5 ×10⁻⁶ cm/s | 87 nM | 114 µg/mL (≈ 254 µM) | 6 µL/min/mg | 110 nM | AUC(0-t) at 24 h [16]: 61 µM·h
Cc1c(Cc2cccc(NS(N)(=O)=O)c2)c(=O)oc2c(F)c(OC(=O)N(C)C)ccc12 | – | 120 nM | – | 140 nM | – | – | 240 nM | –
CN(C)C(=O)Oc1ccc2c(CF)c(Cc3cccc(NS(N)(=O)=O)c3)c(=O)oc2c1 | 84 µM·h | 220 nM | 4 ×10⁻⁶ cm/s | 200 nM | 14 µg/mL (≈ 31.1 µM) | 7 µL/min/mg | 60 nM | –
CNS(=O)(=O)Nc1cccc(Cc2c(C)c3ccc(OC(=O)N(C)C)cc3oc2=O)c1 | – | 300 nM | 6 ×10⁻⁶ cm/s | 24 nM | 32 µg/mL (≈ 71.8 µM) | 20 µL/min/mg | 110 nM | –
CNS(=O)(=O)Nc1ccc(F)c(Cc2c(C)c3ccc(OC(=O)N(C)C)cc3oc2=O)c1 | 75 µM·h | 2400 nM | 5 ×10⁻⁶ cm/s | 550 nM | 51 µg/mL (≈ 110 µM) | 22 µL/min/mg | 2900 nM | –
CNS(=O)(=O)Nc1cccc(Cc2c(C)c3ccc(OC(=O)N(C)C)cc3oc2=O)c1F | – | 8 nM | 5 ×10⁻⁶ cm/s | 9 nM | 81 µg/mL (≈ 175 µM) | 13 µL/min/mg | 38 nM | –
CNS(=O)(=O)Nc1cccc(Cc2c(C)c3cc(F)c(OC(=O)N(C)C)cc3oc2=O)c1 | 99 µM·h | – | 5 ×10⁻⁶ cm/s | 22 nM | 55 µg/mL (≈ 119 µM) | 13 µL/min/mg | 64 nM | –
CNS(=O)(=O)Nc1cccc(Cc2c(CF)c3ccc(OC(=O)N(C)C)cc3oc2=O)c1 | 86 µM·h | 120 nM | 4 ×10⁻⁶ cm/s | 30 nM | 72 µg/mL (≈ 155 µM) | 22 µL/min/mg | 66 nM | –
CNS(=O)(=O)Nc1cccc(Cc2c(C)c3ccc(Oc4ncccn4)cc3oc2=O)c1 | 223 µM·h | > 10000 nM | 6 ×10⁻⁶ cm/s | 190 nM | 29 µg/mL (≈ 64.1 µM) | 20 µL/min/mg | 810 nM | –
CNS(=O)(=O)Nc1cccc(Cc2c(C)c3ccc(Oc4ncccn4)cc3oc2=O)c1F | 425 µM·h | 23 nM | 6 ×10⁻⁶ cm/s | 17 nM | 13 µg/mL (≈ 27.6 µM) | 7 µL/min/mg | 97 nM | inhibition at 10 µM (hERG (KCNH2)): 25%
CNS(=O)(=O)Nc1cccc(Cc2c(C)c3ccc(Oc4nccs4)cc3oc2=O)c1 | – | 1500 nM | 2 ×10⁻⁶ cm/s | 160 nM | 9 µg/mL (≈ 19.7 µM) | 24 µL/min/mg | 59 nM | –
